This passage reports IC50, Activity and Ki results from ChEMBL document CHEMBL2034818, “Synthesis and evaluation of boronic acids as inhibitors of Penicillin Binding Proteins of classes A, B and C” (Bioorg Med Chem, 2012).

Experiment [1] has as its target T1, D-alanyl-D-alanine carboxypeptidase (Actinomadura sp. R39, UniProt P39045). As to the kind of experiment: Inhibition of Actinomadura sp. R39 PBP using S2d as substrate incubated for 60 mins prior to substrate addition by DTNB-based spectrophotometry. In outline:
(§1)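 PBP purified per earlier method. Pre-incubation: enzyme with inhibitor (DMF stock, 1% DMF final) at 25 °C for 60 min. Buffer for R39 (3.5 nM): 10 mM sodium phosphate pH 7.2, 100 mM NaCl, 100 mM D-alanine, 0.01 mg/mL BSA. Buffer for PBP2xR6: 10 mM sodium phosphate pH 7.0, 0.01 mg/mL BSA. S2d (1 mM) and DTNB (1 mM) then added. Initial hydrolysis rate read at 412 nm. Triplicates. IC50 by non-linear regression of residual activity over a concentration range, with 0.01% Triton X-100.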

Experiment [2] addresses D-alanyl-D-alanine carboxypeptidase (Actinomadura sp. R39) (UniProt P39045). Briefly: Inhibition of Actinomadura sp. R39 PBP using S2d as substrate assessed as residual activity at 1 mM incubated for 60 mins prior to substrate addition by DTNB-based spectrophotometry. In outline: (§2)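 R39 (Actinomadura, prepared per Granier), 3.5 nM, pre-incubated with inhibitor 60 min at 25 °C in 10 mM sodium phosphate pH 7.2, 100 mM NaCl, 100 mM D-alanine, 0.01 mg/mL BSA; inhibitors from DMF stock, 1% DMF final. Residual activity from initial rate of S2d (1 mM) hydrolysis with DTNB (1 mM), read at 412 nm, corrected for spontaneous hydrolysis; triplicates, uninhibited control six replicates per plate.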

Experiment [3] addresses T2, Penicillin-binding protein 2X (Streptococcus pneumoniae R6, UniProt P59676).
T2 sequence (P59676 whole entry): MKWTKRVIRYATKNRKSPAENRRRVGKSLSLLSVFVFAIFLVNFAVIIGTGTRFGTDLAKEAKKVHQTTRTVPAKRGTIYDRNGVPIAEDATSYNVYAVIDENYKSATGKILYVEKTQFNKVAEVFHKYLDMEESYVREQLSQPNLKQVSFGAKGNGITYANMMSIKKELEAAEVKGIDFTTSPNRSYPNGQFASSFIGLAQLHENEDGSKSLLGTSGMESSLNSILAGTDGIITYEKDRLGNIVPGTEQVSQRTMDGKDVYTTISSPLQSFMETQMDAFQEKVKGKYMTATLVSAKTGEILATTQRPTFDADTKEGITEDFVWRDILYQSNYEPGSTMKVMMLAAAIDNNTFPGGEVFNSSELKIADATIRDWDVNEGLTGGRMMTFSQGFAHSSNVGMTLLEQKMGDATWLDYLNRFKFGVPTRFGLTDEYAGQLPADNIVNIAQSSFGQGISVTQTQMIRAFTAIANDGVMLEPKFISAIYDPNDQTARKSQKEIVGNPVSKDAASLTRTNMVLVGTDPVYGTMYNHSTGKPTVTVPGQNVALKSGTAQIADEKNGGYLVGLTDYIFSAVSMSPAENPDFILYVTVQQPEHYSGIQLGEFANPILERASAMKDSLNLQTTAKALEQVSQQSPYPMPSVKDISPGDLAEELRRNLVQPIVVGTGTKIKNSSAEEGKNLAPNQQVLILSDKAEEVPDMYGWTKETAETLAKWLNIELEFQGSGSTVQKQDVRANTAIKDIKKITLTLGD
As to the kind of experiment: Inhibition of penicillin-sensitive Streptococcus pneumoniae R6 PBP2x using S2d as substrate incubated for 60 mins prior to substrate addition by DTNB-based spectrophotometry. In outline: as §1

Experiment [4] deals with T3, Penicillin-binding protein 2X (Streptococcus pneumoniae R6) (UniProt P59676).
T3 sequence (whole entry): T2 sequence (P59676 whole entry)
As to the kind of experiment: Inhibition of penicillin-sensitive Streptococcus pneumoniae R6 PBP2x using S2d as substrate assessed as residual activity at 1 mM incubated for 60 mins prior to substrate addition by DTNB-based spectrophotometry. A digest of the protocol: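 S. pneumoniae PBP2x-R6, 0.09 µM, pre-incubated with inhibitor in 10 mM sodium phosphate pH 7.0 with 0.01 mg/mL BSA, 60 min, 25 °C; 1% DMF final. S2d (1 mM) plus DTNB (1 mM) then added; residual activity taken from initial hydrolysis rate at 412 nm, corrected for spontaneous hydrolysis; triplicates, six no-inhibitor controls per plate.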

A short description of experiment [5]: Inhibition of Streptococcus pneumoniae PBP1b using PATP thioester as substrate incubated for 60 mins prior to substrate addition by DNTB-based spectrophotometry in the presence of triton X 100. In outline: (§3)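 Assay B: S. pneumoniae PBP1b (0.2 µM) pre-incubated with inhibitor 60 min at 25 °C in 10 mM sodium phosphate pH 7.0, 100 mM D-alanine, 0.01 mg/mL BSA, 0.01% Triton X-100. Residual activity from initial rates of PATP thioester (5 mM) hydrolysis with DTNB (1.0 mM); IC50 by non-linear regression of residual activity across concentrations.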

Experiment [6] relates to Streptococcus pneumoniae. As to the kind of experiment: Inhibition of Streptococcus pneumoniae PBP1b using PATP thioester as substrate assessed as residual activity at 100 uM incubated for 60 mins prior to substrate addition by DNTB-based spectrophotometry in the presence of triton X 100. In outline: as §3
The target in experiment [7] is T4, Penicillin-binding protein 2x (Streptococcus pneumoniae serotype 4 (strain ATCC BAA-334 / TIGR4)) (UniProt P14677).
T4 sequence (whole entry): T2 sequence (P59676 whole entry) with M385T
Briefly: Inhibition of penicillin-resistant Streptococcus pneumoniae 5204 PBP2x using S2d as substrate assessed as residual activity at 1 mM incubated for 4 hrs prior to substrate addition by DNTB-based spectrophotometry in the presence of triton X 100.

Experiment [8] has as its system Staphylococcus aureus. Briefly: Inhibition of penicillin-resistant Staphylococcus aureus PBP2a assessed as residual activity at 1 mM incubated for 4 hrs prior to prior to fluoresceyl-ampicillin labelling measured after 20 mins by SDS-PAGE analysis.
The subject of experiment [9] is Enterococcus faecium. As to the kind of experiment: Inhibition of penicillin-resistant Enterococcus faecium PBP5fm assessed as residual activity at 1 mM incubated for 4 hrs prior to prior to fluoresceyl-ampicillin labelling measured after 20 mins by SDS-PAGE analysis.
For experiment [10], the system named is Streptococcus pneumoniae. As to the kind of experiment: Inhibition of Streptococcus pneumoniae PBP1b using PATP thioester as substrate assessed as residual activity at 1 mM incubated for 60 mins prior to substrate addition by DNTB-based spectrophotometry in the presence of triton X 100. A digest of the protocol:
as §3

Experiment [11] concerns the target T4, Penicillin-binding protein 2x (Streptococcus pneumoniae serotype 4 (strain ATCC BAA-334 / TIGR4)). As to the kind of experiment: Inhibition of penicillin-resistant Streptococcus pneumoniae 5204 PBP2x using S2d as substrate assessed as residual activity at 1 mM incubated for 4 hrs prior to substrate addition by DNTB-based spectrophotometry.
Experiment [12] concerns Streptococcus pneumoniae. As to the kind of experiment: Inhibition of Streptococcus pneumoniae PBP1b assessed as residual activity at 100 uM incubated for 60 mins prior to fluoresceyl-ampicillin labelling measured after 20 mins by SDS-PAGE analysis in the presence of triton X 100. In outline:
(§4)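 Assay A: purified S. pneumoniae PBP1b (0.7 µM) pre-incubated with inhibitor in 10 mM sodium phosphate pH 7.0, 60 min, 25 °C, 0.01% Triton X-100. Remaining active enzyme labelled with fluoresceyl-ampicillin (10 µM), 20 min; reaction stopped, run on SDS-PAGE, fluorescence of the band quantified as residual activity.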

Experiment [13] deals with Streptococcus pneumoniae. As to the kind of experiment: Inhibition of Streptococcus pneumoniae PBP1b using PATP thioester as substrate assessed as residual activity at 1 mM incubated for 60 mins prior to substrate addition by DNTB-based spectrophotometry. A digest of the protocol:
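PBP1b (0.2 µM) pre-incubated with inhibitor for 60 min at 25 °C in 10 mM sodium phosphate pH 7.0, 100 mM D-alanine, 0.01 mg/mL BSA. PATP thioester (5 mM) and DTNB (1.0 mM) then added. Residual activity derived from initial hydrolysis rates against no-inhibitor controls.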

The target of experiment [14] is T1, D-alanyl-D-alanine carboxypeptidase. Briefly: Binding affinity to Actinomadura sp. R39 PBP.
A short description of experiment [15]: Inhibition of Streptococcus pneumoniae PBP1b incubated for 60 mins prior to fluoresceyl-ampicillin labelling measured after 20 mins by SDS-PAGE analysis in the presence of triton X 100. A digest of the protocol:
as §4

The subject of experiment [16] is Streptococcus pneumoniae. As to the kind of experiment: Inhibition of Streptococcus pneumoniae PBP1b assessed as residual activity at 1mM incubated for 60 mins prior to fluoresceyl-ampicillin labelling measured after 20 mins by SDS-PAGE analysis in the presence of triton X 100. A digest of the protocol: as §4
For experiment [17], the target named is D-alanyl-D-alanine carboxypeptidase (Actinomadura sp. R39) (UniProt P39045). Briefly: Inhibition of Actinomadura sp. R39 PBP using S2d as substrate assessed as residual activity at 1 mM incubated for 60 mins prior to substrate addition by DTNB-based spectrophotometry in presence of triton X 100. A digest of the protocol:
as §2

In experiment [18] the target is T3, Penicillin-binding protein 2X (Streptococcus pneumoniae R6). Briefly: Inhibition of penicillin-sensitive Streptococcus pneumoniae R6 PBP2x using S2d as substrate assessed as residual activity at 1 mM incubated for 60 mins prior to substrate addition by DTNB-based spectrophotometry in presence of triton X 100. In outline: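 PBP2xR6 (0.09 µM) pre-incubated with inhibitor for 60 min at 25 °C in 10 mM sodium phosphate pH 7.0, 0.01 mg/mL BSA, with 0.01% Triton X-100. 1% DMF final. S2d (1 mM) and DTNB (1 mM) then added. Initial hydrolysis rate read at 412 nm. Triplicates. Uninhibited activity from six replicates per plate.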

Changes are numbered by the printed parent chain. A value given as a limit tells only on which side of the number the result lay.

T1 sequence (P39045 whole entry): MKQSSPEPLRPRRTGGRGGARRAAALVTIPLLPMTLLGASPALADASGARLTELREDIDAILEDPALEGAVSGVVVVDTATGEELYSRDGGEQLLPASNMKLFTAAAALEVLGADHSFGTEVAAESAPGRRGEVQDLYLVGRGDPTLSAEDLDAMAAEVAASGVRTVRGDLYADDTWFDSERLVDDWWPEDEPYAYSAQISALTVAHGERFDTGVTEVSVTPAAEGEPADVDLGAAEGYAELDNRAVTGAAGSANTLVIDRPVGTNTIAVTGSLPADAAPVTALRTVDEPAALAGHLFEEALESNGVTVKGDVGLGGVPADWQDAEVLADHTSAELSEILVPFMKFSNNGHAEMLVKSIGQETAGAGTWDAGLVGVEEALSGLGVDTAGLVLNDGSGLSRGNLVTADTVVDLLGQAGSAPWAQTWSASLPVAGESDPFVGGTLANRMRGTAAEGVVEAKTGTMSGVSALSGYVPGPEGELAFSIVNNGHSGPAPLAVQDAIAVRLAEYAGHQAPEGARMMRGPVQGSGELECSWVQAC
Chain of D-alanyl-D-alanine carboxypeptidase (Actinomadura sp. R39) (P39045 whole entry): as above

Regarding `O=C(NCB(O)O)c1c(F)cccc1F`, the results for the IC50 in experiment [1], in experiment [3] and in experiment [5] were 35 µM, 906 µM and 7 µM, respectively. The Activity in experiment [2] is 6%; in [4], 40%; in experiment [6] it was 7%; in experiment [7], 86%; in [8], 91%; in experiment [9] it was 88%.
Regarding `COc1ccccc1C(=O)NCB(O)O`, the Activity is 43% in [2]; 86% in [4]; 1% in [10]; 67% in experiment [6]; 99% in experiment [11].
As for `Cc1ccccc1C(=O)NCB(O)O`, the Activity worked out at 45% in [2]; 70% in experiment [4]; 27% in experiment [12]; 105% in [11]; 88% in experiment [8]; 85% in experiment [9]. In addition, the 50% inhibitory concentration (IC50) (usually the concentration that gives 50% inhibition) in experiment [5] amounted to 18 µM.
Consider `COc1cccc(OC)c1C(=O)NCB(O)O`, for which the figures for the IC50 in [1], in [3] and in experiment [5] were 1.3 µM, 278 µM and above 1000 µM, respectively. Moreover, the Activity in experiment [2] is 0%; in [4] it was 26%; in [13], 67%; in experiment [11] it was 100%. Moreover, the inhibitory constant (Ki) (in general, the dissociation constant of the complex between target and ligand, obtained from inhibition or displacement) in [14] is 1.5 µM.
With `COc1cccc(C(=O)NCB(O)O)c1`, the Activity in experiment [2] worked out at 50%; in experiment [4] it was 55%; in [16], 23%; in experiment [11], 101%; in [8], 91%; in experiment [9], 89%. For the same compound, the half-maximal inhibitory concentration (IC50) in experiment [15] stood at 79 µM.
As for `O=C(CCc1ccccc1)NCB(O)O`, the Activity in experiment [2] stood at 51%; in [4] it was 71%; in experiment [16] it was 0%; in experiment [12], 95%; in experiment [11] it was 99%; in experiment [8], 83%. Also, the Activity in experiment [9] worked out at 79%.
Turning to `CC(=O)NCB(O)O`, the Activity in experiment [2] was determined as 74%; in [4] it was 100%; in experiment [10], 87%; in experiment [11], 97%.
Turning to `O=C(NCB(O)O)c1ccccc1Cl`, the half-inhibitory concentration (IC50) in [1] came to 85 µM; in experiment [3] it was 262 µM. The Activity was 15% in [17]; 31% in [18]; 20% in [6]; 70% in experiment [7]; 81% in [8]; 97% in experiment [9]. The affinity in [14] corresponds to a Ki of 42 µM.
As to `O=C(Cc1ccccc1)NCB(O)O`, half-maximal inhibition in experiment [1] (IC50) was put at 320 µM. Besides, the Activity in experiment [2] amounted to 29%; in experiment [4] it was 57%; in experiment [10] it was 56%; in experiment [7] it was 97%; in experiment [8] it was 90%; in experiment [9], 83%. Moreover, the Ki in experiment [14] amounted to 125 µM.
